Inhibition and IC50 data for 44 compounds are collected here from ChEMBL document CHEMBL1142961, “Novel selective inhibitors of the zinc plasmodial aminopeptidase PfA-M1 as potential antimalarial agents” (J Med Chem, 2007).

The inhibition is the change of the read-out against control, counted positive when it falls. Usually IC50 stands for the concentration that gives 50% inhibition. A lower IC50 goes with greater potency in that assay.

For assay [1], the target named is T1, Aminopeptidase N (Plasmodium falciparum FcB1/Columbia) (UniProt O96935).
T1 sequence (whole entry): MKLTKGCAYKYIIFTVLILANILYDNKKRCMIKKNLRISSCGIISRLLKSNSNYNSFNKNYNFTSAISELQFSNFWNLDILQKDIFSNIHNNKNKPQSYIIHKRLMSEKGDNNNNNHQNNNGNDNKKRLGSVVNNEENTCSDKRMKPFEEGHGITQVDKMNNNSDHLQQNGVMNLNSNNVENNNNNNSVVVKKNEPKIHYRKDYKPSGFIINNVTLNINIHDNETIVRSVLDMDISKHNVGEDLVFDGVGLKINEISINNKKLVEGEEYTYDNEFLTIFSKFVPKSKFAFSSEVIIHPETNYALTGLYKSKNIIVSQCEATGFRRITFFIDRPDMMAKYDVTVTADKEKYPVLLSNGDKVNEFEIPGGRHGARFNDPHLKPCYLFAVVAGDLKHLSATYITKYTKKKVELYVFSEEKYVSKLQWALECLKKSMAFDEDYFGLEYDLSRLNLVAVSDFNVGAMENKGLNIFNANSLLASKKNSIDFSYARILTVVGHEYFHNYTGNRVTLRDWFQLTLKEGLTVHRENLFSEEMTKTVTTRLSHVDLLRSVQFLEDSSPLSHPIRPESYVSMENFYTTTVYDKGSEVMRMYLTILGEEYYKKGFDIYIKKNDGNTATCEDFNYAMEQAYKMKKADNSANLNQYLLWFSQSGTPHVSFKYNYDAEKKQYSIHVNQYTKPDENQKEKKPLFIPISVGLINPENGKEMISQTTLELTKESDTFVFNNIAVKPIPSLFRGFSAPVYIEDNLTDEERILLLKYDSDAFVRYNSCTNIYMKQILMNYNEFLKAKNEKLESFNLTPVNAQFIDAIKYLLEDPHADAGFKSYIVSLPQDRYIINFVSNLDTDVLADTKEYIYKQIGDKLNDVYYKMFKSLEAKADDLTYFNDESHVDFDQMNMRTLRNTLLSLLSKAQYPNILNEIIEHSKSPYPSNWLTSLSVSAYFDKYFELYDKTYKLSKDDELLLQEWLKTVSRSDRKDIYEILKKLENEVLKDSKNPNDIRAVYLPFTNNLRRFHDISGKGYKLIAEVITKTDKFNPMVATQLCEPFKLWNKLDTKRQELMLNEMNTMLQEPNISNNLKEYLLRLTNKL
Description: Inhibition of Plasmodium falciparum FcB1 M1 aminopeptidase at 10 uM. In short, it runs like this: (§1)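 Native enzyme purified from P. falciparum FcB1, diluted 10-fold in 25 mM Tris-HCl pH 7.4. Preincubated with inhibitor for 10 min at room temperature, then Leu-pNA substrate added (0.3 mM stock, Km 0.099 mM). Kinetics followed at 405 nm at room temperature. Initial velocities normalized to a no-inhibitor control. Single-point screen at 10 µM; IC50 from velocity versus inhibitor concentration curves. Bestatin used as reference.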

For a further assay, the target named is T2, Aminopeptidase N (Plasmodium falciparum FcB1/Columbia, UniProt O96935).
T2 sequence (O96935 whole entry): T1 sequence (whole entry)
As to the kind of experiment: Inhibition of Plasmodium falciparum FcB1 M1 aminopeptidase. In short, it runs like this:
as §1

The target in assay [2] is T3, Aminopeptidase N (Sus scrofa) (UniProt P15145).
T3 sequence (whole entry): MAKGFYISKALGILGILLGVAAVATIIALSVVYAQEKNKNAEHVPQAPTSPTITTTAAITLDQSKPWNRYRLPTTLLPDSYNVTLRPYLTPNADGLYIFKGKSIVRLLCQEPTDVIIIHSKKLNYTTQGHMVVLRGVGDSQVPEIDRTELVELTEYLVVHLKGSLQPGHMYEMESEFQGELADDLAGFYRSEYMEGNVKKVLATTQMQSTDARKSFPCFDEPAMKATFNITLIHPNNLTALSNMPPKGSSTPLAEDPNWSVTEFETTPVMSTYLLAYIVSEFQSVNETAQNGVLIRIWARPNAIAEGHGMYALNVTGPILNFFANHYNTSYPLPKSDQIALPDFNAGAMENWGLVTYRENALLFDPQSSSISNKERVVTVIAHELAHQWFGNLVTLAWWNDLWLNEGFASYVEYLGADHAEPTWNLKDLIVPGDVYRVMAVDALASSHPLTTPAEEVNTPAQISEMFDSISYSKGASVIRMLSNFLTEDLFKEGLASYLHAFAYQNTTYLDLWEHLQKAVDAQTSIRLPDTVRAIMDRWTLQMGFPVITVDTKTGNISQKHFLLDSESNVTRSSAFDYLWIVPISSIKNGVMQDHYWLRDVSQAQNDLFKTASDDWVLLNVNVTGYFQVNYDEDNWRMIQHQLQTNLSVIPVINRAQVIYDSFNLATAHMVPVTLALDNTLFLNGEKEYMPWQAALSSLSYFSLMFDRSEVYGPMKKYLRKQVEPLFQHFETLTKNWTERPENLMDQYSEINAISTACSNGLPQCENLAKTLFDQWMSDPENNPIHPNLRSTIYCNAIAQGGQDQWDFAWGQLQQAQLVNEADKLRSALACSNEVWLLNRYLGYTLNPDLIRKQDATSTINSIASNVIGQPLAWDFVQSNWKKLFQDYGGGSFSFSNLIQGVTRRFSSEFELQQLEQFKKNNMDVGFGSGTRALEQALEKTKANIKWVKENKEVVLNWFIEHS
Description: Inhibition of pig kidney microsomal APN at 10 uM. Summed up:
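Porcine kidney microsomal APN (ammonium sulfate suspension) diluted 600-fold in 25 mM Tris-HCl pH 7.4. Preincubated with inhibitor for 10 min at room temperature, then Leu-pNA added (0.3 mM stock). Hydrolysis followed at 405 nm at room temperature. Rates normalized to a no-inhibitor control. Single point at 10 µM; IC50 from concentration-velocity curves. Bestatin used as reference.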

`O=C(NO)C(Cc1ccccc1)C(=O)N1CCc2ccccc2C1` (configuration not stated): the figures for the inhibition in assay [1] and in assay [2] were 84% and 50%, respectively. At Aminopeptidase N, the midpoint of inhibition, the IC50, lay at 253 nM.

On to `O=C(NO)C(Cc1ccccc1)C(=O)NCCCc1ccccc1` (configuration not stated), for which the inhibition turned out to be 94% in assay [1] and 84% in assay [2]. The IC50 against Aminopeptidase N was 125 nM.

For the compound `O=C(NO)C(Cc1ccccc1)C(=O)N1CCC(Cc2ccccc2)CC1` (configuration not stated), the inhibition stood at 92% in assay [1] and 34% in assay [2]. Further, at Aminopeptidase N, the IC50 is 206 nM.

Regarding `CC(C)CC(C(=O)NO)C(=O)NC1CCCc2ccccc21` (configuration not stated), at Aminopeptidase N, the IC50 was found to be 109 nM.

`CC(C)CC(C(=O)NO)C(=O)NCc1ccc(Cl)cc1` (configuration not stated): the values for the inhibition in assay [1] and in assay [2] were 90% and 99%, respectively. Also, the IC50 on Aminopeptidase N is 904 nM.

`O=C(NO)C(Cc1cccc(Oc2ccccc2)c1)C(=O)NCCCCc1ccccc1` (configuration not stated): the figures for the inhibition in assay [1] and in assay [2] were 96% and 84%, respectively. The IC50 at Aminopeptidase N amounted to 225 nM.

Consider `O=C(NO)C(Cc1ccccc1)C(=O)NCc1cccc(Oc2ccccc2)c1` (configuration not stated), for which the inhibition turned out to be 87% in assay [1] and 83% in assay [2]. On Aminopeptidase N, the IC50 stood at 2510 nM.

Turning to `O=C(NO)C(Cc1ccccc1)C(=O)N1CCN(Cc2ccccc2)CC1` (configuration not stated), the inhibition in assay [1] was 75%; in assay [2] it was 21%. The compound further gave a concentration for half-maximal inhibition (IC50) on Aminopeptidase N of 1760 nM.

Take `O=C(NO)C(Cc1ccccc1)C(=O)NCC(c1ccccc1)c1ccccc1` (configuration not stated): at Aminopeptidase N, 5360 nM corresponded to half-maximal inhibition (IC50).

As to `CC(C)CC(C(=O)NO)C(=O)NCCc1ccccn1` (configuration not stated), the figures for the inhibition in assay [1] and in assay [2] were 30% and 86%, respectively.

On to `CC(C)CC(C(=O)NO)C(=O)N1CCC(n2c(=O)[nH]c3ccccc32)CC1` (configuration not stated), for which the inhibition is 15% in assay [1] and 54% in assay [2].

Consider `CC(C)CC(C(=O)NO)C(=O)NC1CCN(Cc2ccccc2)CC1` (configuration not stated), for which the inhibition in assay [1] came out at 3%; in assay [2], 57%.

For the compound `O=C(CC(=O)N1CCN(Cc2ccccc2)CC1)NO`, the inhibition in assay [1] was found to be 8%; in assay [2], 23%.

Regarding `CN(CCCCc1ccccc1)C(=O)CC(=O)NO`, the inhibition was -4% in assay [1] and 11% in assay [2].

`NC(C(=O)NO)C(=O)NCCC(c1ccccc1)c1ccccc1` (configuration not stated): the inhibition stood at 8% in assay [1] and 62% in assay [2].

As to `O=C(NO)C(Cc1cccc(Oc2ccccc2)c1)C(=O)N1CCN(c2ccccc2)CC1` (configuration not stated), the inhibition came to 38% in assay [1] and 63% in assay [2].

On to `O=C(NO)C(Cc1ccccc1)C(=O)NCc1cccc2ccccc12` (configuration not stated), for which inhibition at Aminopeptidase N was half-maximal at 107 nM (IC50).

For the compound `O=C(NO)C(Cc1cccc(Oc2ccccc2)c1)C(=O)NC1Cc2ccccc2C1` (configuration not stated), the values for the inhibition in assay [1] and in assay [2] were 43% and 72%, respectively.

In the case of `NC(C(=O)NO)C(=O)NCCCCc1ccccc1` (configuration not stated), the inhibition in assay [1] is 56%; in assay [2], 42%.

With `CC(C)CN(CCCCc1ccccc1)C(=O)C(Cc1cccc(Oc2ccccc2)c1)C(=O)NO` (configuration not stated), the figures for the inhibition in assay [1] and in assay [2] were 36% and 52%, respectively.

For `CC(C)CN(CCCCc1ccccc1)C(=O)CC(=O)NO`, the values for the inhibition in assay [1] and in assay [2] were 22% and 45%, respectively.

For the compound `NC(C(=O)NO)C(=O)NCc1ccc(F)cc1` (configuration not stated), the figures for the inhibition in assay [1] and in assay [2] were 9% and 18%, respectively.

For `NC(C(=O)NO)C(=O)NCc1cccc(-c2ccccc2)c1` (configuration not stated), the results for the inhibition in assay [1] and in assay [2] were 35% and 62%, respectively.

With `CC(C)CC(C(=O)NO)C(=O)NCCC(c1ccccc1)c1ccccc1` (configuration not stated), the inhibition was found to be 76% in assay [1] and 102% in assay [2].

Turning to `NC(C(=O)NO)C(=O)N1CCc2ccccc2C1` (configuration not stated), the inhibition in assay [1] was determined as 49%; in assay [2], 32%.

For the compound `O=C(CC(=O)NCc1ccc(Cl)cc1)NO`, the inhibition in assay [1] came to 10%; in assay [2], 13%.

With `CN(Cc1ccccc1)C(=O)CC(=O)NO`, the inhibition was -4% in assay [1] and 9% in assay [2].

As for `CN(CCCNC(=O)C(N)C(=O)NO)c1ccccc1` (configuration not stated), the figures for the inhibition in assay [1] and in assay [2] were 3% and 18%, respectively.

For `NC(C(=O)NO)C(=O)N1CCC(Cc2ccccc2)CC1` (configuration not stated), the inhibition in assay [1] was found to be 45%; in assay [2], 39%.

For `NC(C(=O)NO)C(=O)NCc1cccnc1` (configuration not stated), the inhibition in assay [1] is -6%; in assay [2], 24%.

Turning to `NC(C(=O)NO)C(=O)NCCNc1cccc2ccccc12` (configuration not stated), the inhibition in assay [1] was determined as 2%; in assay [2] it was 16%.

`O=C(NO)C(Cc1ccccc1)C(=O)NCCC(c1ccccc1)c1ccccc1` (configuration not stated): the inhibition in assay [1] was found to be 65%; in assay [2], 83%.

With `CC(C)CC(C(=O)NO)C(=O)N1CCN(C(c2ccccc2)c2ccccc2)CC1` (configuration not stated), the inhibition is -2% in assay [1] and 19% in assay [2].

`NC(C(=O)NO)C(=O)NCc1ccc(Cl)cc1` (configuration not stated): the inhibition in assay [1] came to 5%; in assay [2] it was 54%.

Turning to `O=C(CC(=O)N1CCC2(CC1)C(=O)NCN2c1ccccc1)NO`, the inhibition in assay [1] worked out at 5%; in assay [2], 19%.

Turning to `O=C(CC(=O)NCCCc1ccccc1)NO`, the inhibition was 2% in assay [1] and 15% in assay [2].

As for `O=C(NO)C(Cc1cccc(Oc2ccccc2)c1)C(=O)NCc1ccc(F)cc1` (configuration not stated), the values for the inhibition in assay [1] and in assay [2] were 35% and 22%, respectively.

As for `O=C(NO)C(Cc1ccccc1)C(=O)N(CCc1ccccc1)Cc1ccccc1` (configuration not stated), the results for the inhibition in assay [1] and in assay [2] were 75% and 56%, respectively.

`NC(C(=O)NO)C(=O)NC1Cc2ccccc2C1` (configuration not stated): the inhibition was 20% in assay [1] and 36% in assay [2].

For the compound `O=C(NO)C(Cc1ccccc1)C(=O)NCc1ccc(C(F)(F)F)cc1` (configuration not stated), the inhibition in assay [1] is 67%; in assay [2] it was 75%.

On to `CC(C)CC(C(=O)NO)C(=O)NCc1cccc(-c2ccccc2)c1` (configuration not stated), for which the inhibition in assay [1] was 69%; in assay [2] it was 95%.

For `O=C(NO)C(Cc1cccc(Oc2ccccc2)c1)C(=O)N1CCN(C(c2ccccc2)c2ccccc2)CC1` (configuration not stated), the inhibition in assay [1] was -6%; in assay [2] it was 41%.

Regarding `O=C(NO)C(Cc1ccccc1)C(=O)N[C@H]1CCN(Cc2ccccc2)C1` (some centres not stated), the inhibition was 43% in assay [1] and 28% in assay [2].

Take `O=C(NO)C(Cc1ccccc1)C(=O)N1CCN(Cc2ccc3c(c2)OCO3)CC1` (configuration not stated): the inhibition in assay [1] was 53%; in assay [2], 29%.
